Assay results reported in paper PMC10234622 (Matrix biology : journal of the International Society for …, 2022).

Columns and labels:
[1] = target: FITC-labeled ASPN peptide (FITC-ε-Ahx-Asporin) (mouse); assay: MST
[2] = tested on: Aspn in 3T3 embryonic fibroblasts; assay: Aspn expression and release in 3T3 embryonic fibroblasts, western blot; assay type: cell-based; conditions: TGFβ1 5 ng/ml, 24 h; n = 4
Procedure, shortened: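 3T3 fibroblasts were grown in DMEM (10 mM glucose, 10% FBS, pH 7.4) and given vehicle or TGFβ1 5 ng/ml for 24 h. Intracellular Aspn came from cell lysates and extracellular Aspn from the collected media. Equal protein (Bradford) was run on 4–12% Bis-Tris gels and transferred to nitrocellulose. Blots were blocked in 5% milk 45 min, probed with anti-ASPN 1:1000 overnight at 4 °C, then peroxidase secondary 2 h RT; n = 4.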

[3] = tested on: Aspn in differentiated H9c2 cardiomyocytes; assay: Aspn expression and release in H9c2 cardiomyocytes; assay type: cell-based; conditions: TGFβ1 stimulation of cardiomyocytes
[4] = tested on: H9c2 cardiomyocytes; assay: Seahorse respirometry on differentiated H9c2 cardiomyocytes; assay type: cell-based; conditions: rASPN 1 nM for 24 hrs, vs vehicle, n = 3
Procedure, shortened: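 H9c2 cells were seeded at 15,000/well and differentiated for 5 days, then given vehicle or rASPN 1 nM for 24 h. Medium was switched to XF base with glucose, pyruvate and glutamine, and cells equilibrated 45 min at 37 °C without CO₂. OCR was recorded at several time points, basally and after sequential oligomycin, FCCP and antimycin A/rotenone. Parameters were calculated from traces; mean with SD, n = 3, unpaired t-test.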

[5] = tested on: differentiated H9c2 cardiomyocytes; assay: LDH release after hypoxia/reoxygenation; assay type: cell-based; conditions: rASPN 1 nM for 24 hrs prior to hypoxia (2 hrs) and reoxygenation (2 hrs); n = 4
[6] = tested on: differentiated H9c2 cardiomyocytes; assay: TUNEL staining after hypoxia/reoxygenation; assay type: cell-based; conditions: rASPN treatment; hypoxia-reoxygenation
Procedure, shortened: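 H9c2 cells were differentiated for 5 days (1% FBS, 1 nM retinoic acid) and given vehicle or rASPN 1 nM for 24 h. Hypoxia 2 h and reoxygenation 2 h followed. Cells were fixed in 2% PFA 15 min RT, permeabilized with 0.1% Triton X-100, TUNEL-labelled with fluorescein and counterstained with DAPI. TUNEL-positive nuclei were counted over many fields of 10–15 cells and expressed as a ratio to DAPI-stained cells; mean with SD.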

[7] = tested on: differentiated H9c2 cardiomyocytes; assay: MitoSOX staining, ROS after hypoxia-reoxygenation; assay type: cell-based; conditions: rASPN
Procedure, shortened: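 H9c2 cells were differentiated for 5 days in DMEM with 1% FBS and 1 nM retinoic acid. They were given vehicle or rASPN, then simulated hypoxia-reoxygenation; control cells stayed under normal culture. Cells were stained with MitoSOX red and imaged by fluorescence microscopy. Intensity was expressed relative to control; mean with SD, one-way ANOVA with Tukey's test.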

**Q.** Which Kd [1] does the source give for “recombinant mouse TGFβ-1 protein (from UniProt P04202 279-390) (ligand)” here?
**A.** The Kd was 15 nM.

**Q.** What does the source list for TGFβ1: Transforming growth factor β1?
**A.** expression of Aspn (intracellular) [2]: increased expression; release of Aspn into extracellular media [2]: increased release of Aspn; Aspn induction or release in extracellular media [3]: no significant induction or any release in extracellular media

B1: rASPN: Recombinant asporin protein (protein, UniProt Q9BXN1 33-380, looked up)
Asporin: DMEDTDDDDDDDDDDDDDDEDNSLFPTREPRSHFFPFDLFPMCPFGCQCYSRVVHCSDLGLTSVPTNIPFDTRMLDLQNNKIKEIKENDFKGLTSLYGLILNNNKLTKIHPKAFLTTKKLRRLYLSHNQLSEIPLNLPKSLAELRIHENKVKKIQKDTFKGMNALHVLEMSANPLDNNGIEPGAFEGVTVFHIRIAEAKLTSVPKGLPPTLLELHLDYNKISTVELEDFKRYKELQRLGLGNNKITDIENGSLANIPRVREIHLENNKLKKIPSGLPELKYLQIIFLHSNSIARVGVNDFCPTVPKMKKSLYSAISLFNNPVKYWEMQPATFRCVLSRMSVQLGNFGM
**Q.** What does the source list for B1?
**A.** maximal respiration ([4]; FCCP as uncoupler): significant increase; spare respiratory capacity ([4]; FCCP as uncoupler): significant increase; ATP production [4]: increased basal OCR and ATP production; basal OCR [4]: increased basal OCR; non-mitochondrial OCR [4]: reducing; cell death (LDH release) [5]: reduced cell death; percent TUNEL positive cells [6]: reduced percent TUNEL positive cells; ROS production (MitoSOX) [7]: significantly reduced
